Experimental data published in PubChem BioAssay.
Records with an inconclusive call do not appear.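 Rule for the calls, unless noted: active = inhibition over a set limit, the all-compound mean plus 3 SD, in both replicate runs; inconclusive = over that limit in just one replicate run; inactive = at or under that limit in both runs.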

Legend:
[1] = S. cerevisiae growth inhibition in permissive medium (OD615), pilot counter-assay for S. cerevisiae lifespan shortening project, permissive growth control (AID 705;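 active = growth inhibition above 25% in both replicates, a cutoff set 3 SD above the mean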); details: OD615, 24 h, at 10 µM, hits give high values
In short: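 System: Engineered DeaD yeast | Buffer or medium: SC raffinose/galactose permissive medium | Doses: 10 µM single dose, 0.25% DMSO | Times: 24 h exposure, 30 °C | Measured by: OD615 turbidity read | Read-out: Yeast growth inhibition indicated by reduced 24 h OD615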

[2] = S. cerevisiae growth inhibition in restrictive medium, OD615, pilot screen, restrictive growth control, yeast lifespan reduction project (AID 706;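 active = growth inhibition above a set limit, 3 SD over mean compound inhibition, in both replicates, cut at about 43% in these data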;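 note: modified DeaD lifespan yeast strain shifted to restrictive glucose medium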); details: OD615, 48 h, at 10 µM, hits give high values
In short: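 Assay system: engineered S. cerevisiae DeaD strain; Buffer or medium: CSMM-D glucose medium; Dosing: 10 µM compound, 0.25% DMSO; Times: cell pre-growth 4 h, compound exposure 48 h, 30 °C; Detection: absorbance (optical density) measured at 615 nm.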

[3] = doxorubicin toxicity protection in MRP-1 cells – H69AR cells, CellTiter-Glo, duplicate, MRP-1 activator project, pilot screen (AID 807;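 active = viability increase at or above a cutoff of the median across tested compounds plus 3 SD, cut at about 8.5% in these data, passing the limit was not always enough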;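 note: compound pretreatment 18-22 h then 72 h combined with doxorubicin; 0% = doxorubicin alone and 100% = vehicle without doxorubicin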); details: H69AR viability with doxorubicin, CellTiter-Glo luminescence; at 10 µM; hits give high values
[4] = viability of HCT116 without oncogenic beta-catenin – human colon tumor cells, pilot screen (AID 823;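 active = cell viability at or below a set limit in both duplicate runs, the limit being the all-compound median minus 4 SD, cut at about 23% in these data, passing the limit was not always enough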;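 note: 0% = wells killed by 20 µM Hyamine and 100% = untreated DMSO cell wells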); details: HCT116 beta-catenin knockout viability, CellTiter-Glo, 60 h; at 10 µM; hits give low values
[5] = viability of PTEN-null HCT116 cells – cell-based, HCT116 clonal line, CellTiter-Glo, pilot screen (AID 824;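 active = viability at or below 27.92% in each of two runs, the all-compound median minus 4 SD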;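 note: 0% = 20 µM Hyamine control and 100% = vehicle cell control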); details: HCT116 PTEN-deleted viability, 60 h, at 10 µM, hits give low values
[6] = RAM pathway blockade in budding yeast – dse1pr::URA3 reporter, 5-FOA selection, pilot screen (AID 869);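 note: 0% = DMSO wells with no growth and 100% = 10 µM 1-NA-PP1 with full growth; RAM network block rescues cells from 5-FOA so hits raise OD615 growth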; details: S. cerevisiae dse1pr::URA3 5-FOA growth, OD615, 2 d; at 10 µM; hits give high values; strain carries analog-sensitive mutant Cbk1 kinase
[7] = RAM signaling pathway blockade in yeast – S. cerevisiae, Pdr1DBD-CYC8 efflux-inhibited sensitized strain, primary screen (AID 1298;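 active = RAM network inhibition above 8.4% in each of two replicates, 3 SD over the compound average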;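 note: 0% = DMSO untreated cells without growth and 100% = 10 µM 1-NA-PP1 full growth; higher means more yeast growth rescued from 5-FOA killing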); details: S. cerevisiae cbk1-as DSE1-URA3 strain, 5-FOA growth OD615, 2 d; at 50 µM; hits give high values

CCN(CC)CC(=O)n1c2c(c3ccccc31)CCCC2
inactive: growth inhibition [1] 4.59% | growth inhibition [2] -2.73% | viability increase [3] -1.1% | viability [4] 94.5% | viability [5] 99.5% | inhibition [6] 0.57% | RAM network inhibition [7] 0.67%

Cc1ccnc(SCCn2c(N3CCN(c4ccccc4)CC3)nc3c2c(=O)[nH]c(=O)n3C)n1
inactive: growth inhibition [1] -8.81% | growth inhibition [2] 5.83% | viability increase [3] -3.59% | viability [4] 89.4% | viability [5] 76.8% | inhibition [6] 2.09% | RAM network inhibition [7] 4.01%

Cn1c(=O)c2c(SC3CCCC3)nc(C3CC3)nc2n(C)c1=O
inactive: growth inhibition [1] 3.3% | growth inhibition [2] -9.07% | viability increase [3] 1.43% | viability [4] 91% | viability [5] 86.3% | inhibition [6] 2.54% | RAM network inhibition [7] 2.78%

Cn1nnnc1P(=O)(c1ccccc1)c1ccccc1
inactive: growth inhibition [1] 0.165% | growth inhibition [2] 0.5% | viability increase [3] 0.85% | viability [4] 103% | viability [5] 102% | inhibition [6] 0.995% | RAM network inhibition [7] 1.32%

COC(=O)c1ccc2c(=O)n3c(nc2c1)SCC(c1ccccc1)=N3
inactive: growth inhibition [1] 2.69% | growth inhibition [2] -0.25% | viability increase [3] -1.81% | viability [4] 95.1% | viability [5] 94.8% | inhibition [6] 2.39% | RAM network inhibition [7] 10.7%

O=C(Nc1ccncc1)c1ccc2c(c1)OCCO2
inactive: growth inhibition [1] 1.55% | growth inhibition [2] -11.1% | viability increase [3] 0.93% | viability [4] 85.6% | viability [5] 84% | inhibition [6] 1.98% | RAM network inhibition [7] 5.5%

CC1CCCCN1CCNC(=O)c1cc2c(=O)n(C)c3ccccc3c2n1C (configuration not stated)
inactive: growth inhibition [1] -12.9% | growth inhibition [2] -9.04% | viability increase [3] -6.71% | viability [4] 78.9% | viability [5] 72.7% | inhibition [6] 2.5% | RAM network inhibition [7] 1.31%

CC(=O)Oc1ccc(N2C(=O)C3C4C=CC(O4)C3C2=O)cc1 (configuration not stated)
inactive: growth inhibition [1] 14.2% | growth inhibition [2] 27.7% | viability increase [3] -1.46% | viability [4] 92.1% | viability [5] 101% | inhibition [6] 2.19% | RAM network inhibition [7] 0.14%

N#CCCN1CCN(S(=O)(=O)c2ccc(S(=O)(=O)N3CCOCC3)cc2)CC1
inactive: growth inhibition [1] -6.47% | growth inhibition [2] 4.95% | viability increase [3] 0.97% | viability [4] 95.2% | viability [5] 98.8% | inhibition [6] -0.88% | RAM network inhibition [7] -2.16%

O=C(O)c1ccccc1C(=O)NCC(O)COCC1CC=CCC1 (configuration not stated)
inactive: growth inhibition [1] -14.5% | growth inhibition [2] -16.2% | viability increase [3] -1.89% | viability [4] 101% | viability [5] 100% | inhibition [6] 1.33% | RAM network inhibition [7] 3.55%

O=S(=O)(NCCSc1nc2ccccc2o1)c1ccccc1
inactive: growth inhibition [1] -8% | growth inhibition [2] -2.81% | viability increase [3] -1.25% | viability [4] 94.4% | viability [5] 89% | inhibition [6] -0.55% | RAM network inhibition [7] 6.51%

O=C(C1CC1)N1CCc2cc(Br)cc(S(=O)(=O)NCc3ccc4c(c3)OCO4)c21
inactive: growth inhibition [1] -4.48% | growth inhibition [2] -5.21% | viability increase [3] -1.52% | viability [4] 87.1% | viability [5] 86.1% | inhibition [6] 1.23% | RAM network inhibition [7] 5.72%

Cc1c(C(=O)NCc2ccccn2)sc2nc(-c3ccccc3)cn12
inactive: growth inhibition [1] 6.98% | growth inhibition [2] 13.1% | viability increase [3] 0.68% | viability [4] 112% | viability [5] 101% | inhibition [6] 0.91% | RAM network inhibition [7] 0.57%

CC(C)(C)NCCCCOc1ccc(F)cc1
inactive: growth inhibition [1] 0.455% | growth inhibition [2] -1.1% | viability increase [3] 0.34% | viability [4] 99.3% | viability [5] 101% | inhibition [6] 1.71% | RAM network inhibition [7] 1.66%

CCCCN(CC)CCNc1c(NC2CCN(C(=O)OCC)CC2)c(=O)c1=O
inactive: growth inhibition [1] 2.35% | growth inhibition [2] 5.98% | viability increase [3] -0.12% | viability [4] 100% | viability [5] 95% | inhibition [6] 0.09% | RAM network inhibition [7] 3.37%

CCC(C)Sc1nnc(Cc2cc(=O)[nH]c(=O)[nH]2)n1-c1ccc(F)cc1 (configuration not stated)
inactive: growth inhibition [1] -0.665% | growth inhibition [2] 15.2% | viability increase [3] -1.78% | viability [4] 97.1% | viability [5] 100% | inhibition [6] 0.605% | RAM network inhibition [7] -1.47%

Cn1c(=O)oc2cc(S(=O)(=O)Nc3ccc(Cl)cc3F)ccc21
inactive: growth inhibition [1] -9.48% | growth inhibition [2] -19.3% | viability increase [3] 2.12% | viability [4] 105% | viability [5] 92.7% | inhibition [6] 0.53% | RAM network inhibition [7] 9.07%

COc1ccc(C)c2sc(=NC(=O)c3ccc(C#N)cc3)n(C)c12
inactive: growth inhibition [1] -5.79% | growth inhibition [2] -17.2% | viability increase [3] -3.95% | viability [4] 85.3% | viability [5] 81.6% | inhibition [6] 0.96% | RAM network inhibition [7] 1.83%

CCCC(=O)Nc1ccc(N2CCCCC2)cc1
inactive: growth inhibition [1] -9.5% | growth inhibition [2] -9.51% | viability increase [3] -2.5% | viability [4] 87.2% | viability [5] 94.4% | inhibition [6] 3.02% | RAM network inhibition [7] 5.92%

CCCNC(=O)CS(=O)Cc1nc(-c2ccccc2C)oc1C (configuration not stated)
inactive: growth inhibition [1] -14.3% | growth inhibition [2] -5.72% | viability increase [3] 0.85% | viability [4] 94.2% | viability [5] 96.9% | inhibition [6] -0.325% | RAM network inhibition [7] 6.48%

O=C(Nc1nc2c(Cl)ccc(Cl)c2s1)c1ccco1
inactive: growth inhibition [1] -22% | growth inhibition [2] -3.32% | viability increase [3] -6.22% | viability [4] 90.1% | viability [5] 85.2% | inhibition [6] 1.41% | RAM network inhibition [7] 2.84%

COC(=O)c1sc2ccccc2c1N
inactive: growth inhibition [1] 1.37% | growth inhibition [2] 27.7% | viability increase [3] -3.26% | viability [4] 101% | viability [5] 94.6% | inhibition [6] 0.515% | RAM network inhibition [7] 2.29%

Cc1ccc(C)c(N(C)S(=O)(=O)c2cccc3nsnc23)c1
inactive: growth inhibition [1] -6.8% | growth inhibition [2] -6.89% | viability increase [3] -3.51% | viability [4] 79.5% | viability [5] 75.5% | inhibition [6] 0.92% | RAM network inhibition [7] 7.63%

CCCN(CCC)C(=O)c1ccc2c(c1)N(Cc1ccccc1)C(=O)CS2=O (configuration not stated)
inactive: growth inhibition [1] 2.79% | growth inhibition [2] -7.64% | viability increase [3] -2.62% | viability [4] 88.1% | viability [5] 83.4% | inhibition [6] 0.885% | RAM network inhibition [7] 1.55%

CCOC(=O)c1ccc(CSc2n[nH]c(C)n2)o1
inactive: growth inhibition [1] -3.09% | growth inhibition [2] -7.67% | viability increase [3] -2.58% | viability [4] 97.7% | viability [5] 96.7% | inhibition [6] -1.18% | RAM network inhibition [7] 1.95%

c1ccc2[nH]c(-c3ccnc4ccccc34)nc2c1
inactive: growth inhibition [1] 0.915% | growth inhibition [2] -4.32% | viability increase [3] -4.45% | viability [4] 102% | viability [5] 95.9% | inhibition [6] 0.605% | RAM network inhibition [7] 2.99%

N#CCCn1c(C(C#N)(CCC#N)CCC#N)nc2ccccc21
inactive: growth inhibition [1] 5.8% | growth inhibition [2] 5.04% | viability increase [3] -0.72% | viability [4] 96.5% | viability [5] 99.4% | inhibition [6] 1.6% | RAM network inhibition [7] 1.63%

CCOC(=O)C1CCN(C(c2ccc(OC)c(OC)c2)c2sc3nc(C)nn3c2O)CC1 (configuration not stated)
inactive: growth inhibition [1] -3.62% | growth inhibition [2] 9.57% | viability increase [3] -2.25% | viability [4] 95.4% | viability [5] 96.1% | inhibition [6] -0.01% | RAM network inhibition [7] -0.97%

N=c1sccn1CC(=O)Nc1ccccc1-c1ccccc1
inactive: growth inhibition [1] -5.55% | growth inhibition [2] -3.2% | viability increase [3] -2.08% | viability [4] 94.3% | viability [5] 95.8% | inhibition [6] 2.95% | RAM network inhibition [7] 3.6%

CCOC(=O)C1C(=O)CC(C)(O)C(C(=O)OCC)C1c1cccs1 (configuration not stated)
inactive: growth inhibition [1] -3.39% | growth inhibition [2] -20.4% | viability increase [3] -2.92% | viability [4] 90% | viability [5] 89.2% | inhibition [6] 2.07% | RAM network inhibition [7] 4.69%

COc1ccc(C(=O)c2cn[nH]c2-c2cc(Cl)ccc2O)cc1
inactive: growth inhibition [1] 3.93% | growth inhibition [2] 4.28% | viability increase [3] -1.77% | viability [4] 87.7% | viability [5] 78.7% | inhibition [6] 1.17% | RAM network inhibition [7] 3.53%

CCOc1ccc(C(=O)Nn2cnnc2)cc1
inactive: growth inhibition [1] -3.16% | growth inhibition [2] -5.59% | viability increase [3] 0.25% | viability [4] 104% | viability [5] 103% | inhibition [6] 0.895% | RAM network inhibition [7] 1.85%

Cc1ccc(N)c(C(O)(C(F)(F)F)C(F)(F)F)c1
inactive: growth inhibition [1] -4.98% | growth inhibition [2] -2.67% | viability increase [3] 2.71% | viability [4] 105% | viability [5] 99.6% | inhibition [6] -0.695% | RAM network inhibition [7] 2.27%

c1ccc2c(c1)OCC(c1csc3ncnc(N4CCOCC4)c13)O2 (configuration not stated)
inactive: growth inhibition [1] -14.1% | growth inhibition [2] -9.32% | viability increase [3] -3.2% | viability [4] 94.4% | viability [5] 75.7% | inhibition [6] 1.26% | RAM network inhibition [7] 8.63%

Cc1ccc(-c2nnc(SCC(=O)Nc3ccccc3F)o2)cc1
inactive: growth inhibition [1] -11.9% | growth inhibition [2] 2.46% | viability increase [3] -0.16% | viability [4] 41.8% | viability [5] 37.8% | inhibition [6] 4.38% | RAM network inhibition [7] 5.9%

Cc1noc(C(=O)Nc2sc3c(c2C#N)CCC3)c1Cl
inactive: growth inhibition [1] -6.86% | growth inhibition [2] 2.54% | viability increase [3] -1.69% | viability [4] 65.8% | viability [5] 55.6% | inhibition [6] 1.84% | RAM network inhibition [7] 2.59%
